Only some compounds are listed: those with a hit (about 2.6% of all), similar ones and a draw of the others.
rCAG RNA binder: binds r(CAG) RNA repeats. 370,000 compounds, 1.3% hits. AID 651821. r(CAG) RNA repeat, TO-PRO-1 dye displacement fluorescence. inhibition, % at 3 µM;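 active = inhibition above the plate cutoff, the mean of all test compounds on that plate plus 3 SD, cut at about 35% in these data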;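 note: 0% = DMSO alone and 100% = 100 µM mitoxantrone as full dye displacement; higher means more dye released from RNA so lower well fluorescence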
Scp1 inh: inhibitors of human Scp-1 phosphatase; 340,000 compounds, 0.88% hits; Recombinant Scp1, phosphopeptide, malachite green phosphate absorbance; Q9GZU7; AID 493091; inhibition, % at 20 µM;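 active = inhibition above about 50% at 20 µM, limit read from the data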;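 note: plate controls were DMSO wells with enzyme for no effect and wells lacking enzyme for full effect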
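Test system: SCP-1 catalytic domain; Buffer or medium: Acidic Tris acetate buffer with magnesium and detergent; Also added: Phosphorylated 17-residue peptide substrate; Compound: single 20 µM dose, 1% DMSO; Schedule: enzyme reaction 45 min at room temperature, colour 5 min, stabilisation 30 min; Signal: Phosphate-binding colour reagent, absorbance read at 630 nm.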
NadD block: blocks S. aureus nicotinate mononucleotide adenylyltransferase; purified NadD enzyme, colorimetric absorbance read-out; inhibition, % at 20 µM; 360,000 compounds, 0.78% hits; AID 602399; in the data active = inhibition above about 26%
LMPTP inh: LMPTP (human) inhibition | recombinant LMPTP-A, OMFP fluorogenic substrate, fluorescence intensity | 360,000 compounds, 0.22% hits | inhibition, % at 20 µM;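 active = compounds that cut the enzyme signal by at least half of the control window in the single-dose screen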;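 note: plate controls were DMSO wells with enzyme plus substrate for no effect and substrate without enzyme for full effect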
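test system = LMPTP-A | amount = 0.625 nM LMPTP-A final | reagent = fluorogenic phosphatase substrate OMFP at 400 µM final | incubation = 50 min at room temperature | benchmarks = no-enzyme low control, uninhibited high control | medium = Bis-Tris pH 6.0, DTT, detergent | signal = fluorescence intensity of OMFP turnover product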
STEP inh: STEP (human) phosphatase inhibition | recombinant STEP, OMFP fluorogenic substrate, fluorescence | AID 588621 | inhibition, % at 20 µM | 360,000 compounds, 0.25% hits;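 active = inhibition at 20 µM, scaled per plate between control wells, above about 37%, limit read from the data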;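 note: 0% = DMSO with enzyme and substrate and 100% = substrate only without enzyme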
Target sequence (P54829 whole entry, looked up): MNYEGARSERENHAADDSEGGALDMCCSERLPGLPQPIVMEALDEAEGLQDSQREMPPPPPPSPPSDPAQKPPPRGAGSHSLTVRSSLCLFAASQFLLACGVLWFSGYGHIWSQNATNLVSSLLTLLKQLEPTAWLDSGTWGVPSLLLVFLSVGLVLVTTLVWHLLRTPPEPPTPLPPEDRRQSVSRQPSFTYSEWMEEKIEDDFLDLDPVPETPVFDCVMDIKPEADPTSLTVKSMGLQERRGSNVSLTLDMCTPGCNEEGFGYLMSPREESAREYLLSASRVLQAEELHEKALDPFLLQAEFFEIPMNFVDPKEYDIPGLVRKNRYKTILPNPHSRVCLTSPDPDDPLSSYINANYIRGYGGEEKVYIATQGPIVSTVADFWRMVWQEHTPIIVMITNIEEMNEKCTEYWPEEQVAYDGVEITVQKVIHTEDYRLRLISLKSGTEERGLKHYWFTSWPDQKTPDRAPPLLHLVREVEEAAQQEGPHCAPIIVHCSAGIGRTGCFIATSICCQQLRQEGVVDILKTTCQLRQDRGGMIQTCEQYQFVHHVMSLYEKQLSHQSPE
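Assay system: isolated STEP enzyme. Buffer or medium: pH 6.0 Bis-Tris with DTT and Tween 20. Also added: fluorogenic phosphatase substrate OMFP at 25 µM final. Dosing: 20 µM, 1% DMSO. Timing: 20 min reaction, room temperature, in the dark. Measured by: fluorescence intensity, excitation 480 nm, emission 540 nm. Evaluation: normalized % inhibition.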
Scp-1 conf: confirmation of human Scp-1 phosphatase inhibitors; shares compounds with Scp1 inh; recombinant SCP-1 catalytic domain, phosphate release, malachite green absorbance; inhibition, % at 20 µM; 2,500 compounds, 61% hits; AID 540281;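 note: plate controls were DMSO with enzyme for no effect and buffer wells lacking enzyme for full effect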
Scp-1 MG ctr: counter-screen for Scp-1 inhibitors: colorimetric interference; shares compounds with Scp1 inh; Colorimetric interference counterscreen, malachite green absorbance 630 nm; apparent inhibition (interference), % at 20 µM; 2,500 tested, under 10 active; AID 540313;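 note: compounds added after enzyme reaction finished so only phosphate colour detection is probed; plate controls were DMSO wells with completed Scp-1 reaction for no effect and substrate wells lacking enzyme for full effect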
Scp1 DSF: binds human Scp-1, shifting its melting temperature; shares compounds with Scp1 inh; Recombinant SCP1, Sypro Orange thermal shift Tm; thermal shift relative to vanadate control, % at 40 µM; 1,500 compounds, 25% hits;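 active = substances whose mean melting-temperature shift, as a percentage of the reference inhibitor's shift, reaches about 5.3%, limit read from the data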;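 note: 0% = Tm of DMSO wells and 100% = Tm with sodium orthovanadate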
* marks the source's active call; other numbers are inactive results; . = not tested or not shown.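 Rule for the calls, unless noted: active = inhibition of at least 30% at 20 µM; inactive = the rest.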

SMILES	rCAG RNA binder	Scp1 inh	NadD block	LMPTP inh	STEP inh	Scp-1 conf	Scp-1 MG ctr	others
CCCn1c(SCC#N)nc2c(c1=O)C1(CCCC1)Cc1ccccc1-2	-1	-9	-1	4	2	.	.
Cc1noc(C)c1NC(=O)Nc1ccc2c(c1)C(=O)N(C)[C@H]1CC[C@H](CC(=O)NCc3ccc(Cl)cc3)O[C@@H]1CO2	4	.	.	.	.	.	.
COc1ccc(CCNC(C(=O)Nc2cc(C)cc(C)c2)c2ccccc2)cc1 (stereo not drawn)	-6	54*	-2	4	0	-9	-5
COCCN1C(=O)C2=C(C1=O)C1N(C)c3ccccc3[C@@]13C[C@@H](CO)N(C(C)=O)C3=N2 (stereo partly drawn)	2	.	.	.	.	.	.
CCc1cc2c(nc1CC)CCCN2S(=O)(=O)c1ccccc1C	1	.	.	.	.	.	.
Cc1ccc(CSc2nnc(-c3cc(-c4ccc(F)cc4)n[nH]3)n2N)cc1	5	.	.	.	.	.	.
C/C(CC(=O)NC1CCCCC1)=N\NC(=O)Cc1ccc(-c2ccccc2)cc1	2	69*	3	1	2	86*	-5	Scp1 DSF=-7
Cc1cc(Cl)ccc1N=c1ssnc1Cl	7	-15	28	44	13	.	.
Cc1cc(C(=O)N/N=C/c2ccc(-c3ccc(C)c(Cl)c3)o2)n[nH]1	1	11	22	5	0	.	.
Cc1ccc(-c2cc(C(=O)N3CCN(c4ccc(F)cc4)CC3)c3ccccc3n2)o1	1	53*	27	2	2	29	-17
COC(=O)c1c(-c2cc(C)ccc2C)csc1NC(=O)C1CC=CCC1C(=O)O (stereo not drawn)	30	-2	6	1	-1	.	.
CCCC[C@@H]1C(=O)N2N=Cc3ccccc3[C@H]2N2N=Cc3ccccc3[C@@H]12	-2	.	.	.	.	.	.
CCOC(=O)CN1C(=O)S/C(=C\c2ccc(-c3cccc(C(=O)O)c3C)o2)C1=O	9	-3	-2	2	3	.	.
O=C(Nc1ccc2ncccc2c1)c1ccccc1Cl	-1	57*	17	-2	-4	5	-11
CC(C)C(=O)OCCCN1C(=O)CCC12CCC(c1ccccc1)CC2 (stereo not drawn)	0	.	.	.	.	.	.
O=C(CSc1nc2cc(Cl)ccc2s1)NC(=O)NCc1ccco1	13	80*	6	4	2	53*	-8	Scp1 DSF=3
C[C@H]1COc2c3ccccc3nn21	3	.	.	.	.	.	.
COC(=O)c1cc(-c2ccccc2OC)c(=O)n2c1CCC2	1	.	.	.	.	.	.
CCOc1cc(CCNC(=O)c2cc3ccsc3n2C)ccc1OC	1	.	.	.	.	.	.
NS(=O)(=O)c1ccc(NC(=O)/C=C/c2ccco2)cc1	13	68*	-2	4	5	64*	-5	Scp1 DSF=5
O=C(N/N=C/c1cc([N+](=O)[O-])ccc1O)c1ccc2c(c1)OCCO2	2	64*	9	4	6	48*	-6	Scp1 DSF=-3
CCCCCCCCN1C(=O)[C@@H](CC(=O)NCCCN2CCCC2=O)C[C@@]2(C(=O)OC)C1=C[C@H](C(C)C)O[C@@H]2C1CC1	1	.	.	.	.	.	.
Cc1ccccc1Cn1cc(CN2[C@H](C)COc3cc(Br)ccc3S2(=O)=O)nn1	2	.	.	.	.	.	.
CCOC(=O)[C@]12CCCCC/C=C\1N(Cc1ccc(OC)cc1)C(=O)[C@H]2CC(=O)NCc1ccccc1	4	.	.	.	.	.	.
CCOc1ccc(CCN2C(=S)N([C@@H](CC(C)C)CN3CCC[C@@H]3CN3C(=S)NC[C@@H]3CC(C)C)C[C@@H]2Cc2ccc(O)cc2)cc1	14	.	20	20	40	.	.
SMILES	rCAG RNA binder	Scp1 inh	NadD block	LMPTP inh	STEP inh	Scp-1 conf	Scp-1 MG ctr	others
Cc1ccc(CNC(=O)c2cc(=O)c3cc(C)ccc3o2)cc1	-1	61*	-7	29	24	20	-15
CCOC(=O)/C=C1\CN(CCC(C)C)S(=O)(=O)c2ccccc21	-9	59*	8	0	0	31*	-20	Scp1 DSF=-23
O=C(Nc1scc(-c2ccccc2)c1C(=O)O)c1ccccc1Cl	19	-6	-4	-1	2	.	.
NS(=O)(=O)c1ccc(NC(=O)c2ccc(-c3ccccc3)cc2)cc1	20	60*	29	42	24	66*	-11	Scp1 DSF=14*
CC1(C)CC(=O)C=C(Nc2ccccc2NC(=O)c2cc(Cl)ccc2F)C1	-1	.	.	.	.	.	.
O=C(c1ccccc1)c1nn(-c2cccc(Cl)c2)c2nc(-c3ccccc3)cc(=O)n12	-1	1	1	2	2	.	.
O=C(CNS(=O)(=O)c1ccccc1)Nc1ccccc1Br	0	50*	0	0	-4	-16	-17
